# Activity calls are given as the source filed them. The calls are words filed in the database; no cut-off is given here.
# Tests used:
# [1] = molecular target: T1, Proteasome subunit beta type-8 (Mus musculus, UniProt P28063); test: Inhibition of LMP7 in mouse A20 cells by ELISA; format: cell-based
# T1 sequence (P28063 whole entry): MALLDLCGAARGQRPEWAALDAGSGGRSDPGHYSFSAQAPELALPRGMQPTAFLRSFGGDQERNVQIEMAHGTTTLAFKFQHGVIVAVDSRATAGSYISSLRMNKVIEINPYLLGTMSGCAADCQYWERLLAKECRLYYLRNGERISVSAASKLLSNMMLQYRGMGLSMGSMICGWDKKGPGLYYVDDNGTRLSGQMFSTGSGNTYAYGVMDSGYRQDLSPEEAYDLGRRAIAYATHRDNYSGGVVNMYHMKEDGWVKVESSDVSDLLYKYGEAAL
# Outline: (§1)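 Mouse A20 B-cell lymphoma cell lysate (1 mg/mL, hypotonic 20 mM Tris pH 8, 5 mM EDTA) treated with serially diluted compound for 1 h at 25 °C. Then 5 μM biotinylated active-site probe for 2 h at 25 °C, guanidine denaturation and streptavidin bead capture. Subunit-specific antibody and HRP chemiluminescence, signal normalized to protein, IC50 from percent activity versus DMSO controls.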
# [2] = molecular target: T2, Proteasome subunit beta type-8 (Homo sapiens, UniProt P28062); test: Inhibition of LMP7 in human MOLT4 cells by ELISA; format: cell-based
# T2 sequence (P28062 whole entry): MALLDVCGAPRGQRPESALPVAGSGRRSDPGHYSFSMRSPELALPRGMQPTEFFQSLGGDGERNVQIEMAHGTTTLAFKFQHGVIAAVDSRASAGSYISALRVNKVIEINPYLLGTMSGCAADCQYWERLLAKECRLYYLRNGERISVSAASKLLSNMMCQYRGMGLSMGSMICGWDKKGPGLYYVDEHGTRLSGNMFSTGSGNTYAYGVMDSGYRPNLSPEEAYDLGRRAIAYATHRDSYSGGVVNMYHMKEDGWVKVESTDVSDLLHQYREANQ
# [3] = Solubility of the compound in phosphate buffer at pH 7.2 at 10 mg/ml after 24 hrs by HPLC-UV method; format: physicochemical
# Outline: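 Compound shaken at a target 10 mg/mL in 50 mM potassium phosphate buffer for 24 h at 25 °C, then centrifuged at 15 000 rpm for 15 min. Supernatant diluted 100-fold in DMSO and quantified by HPLC-UV (220/254/280 nm) against a three-level DMSO standard curve, in duplicate.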
# [4] = molecular target: T3, Proteasome Macropain subunit MB1 (Homo sapiens, UniProt P28074); test: Inhibition of 20S proteosome beta 5 in human MOLT4 cells by ELISA; format: cell-based
# T3 sequence (P28074 whole entry): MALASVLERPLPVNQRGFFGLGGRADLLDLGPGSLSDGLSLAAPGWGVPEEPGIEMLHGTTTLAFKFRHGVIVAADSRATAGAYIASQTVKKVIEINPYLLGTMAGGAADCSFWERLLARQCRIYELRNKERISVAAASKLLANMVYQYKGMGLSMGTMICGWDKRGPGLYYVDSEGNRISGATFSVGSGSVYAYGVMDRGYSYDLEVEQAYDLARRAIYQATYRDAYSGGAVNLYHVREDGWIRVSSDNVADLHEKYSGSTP
# [5] = molecular target: T4, Proteasome subunit beta type-5 (Mus musculus, UniProt O55234); test: Inhibition of 20S proteosome beta 5 in mouse A20 cells by ELISA; format: cell-based
# T4 sequence (O55234 whole entry): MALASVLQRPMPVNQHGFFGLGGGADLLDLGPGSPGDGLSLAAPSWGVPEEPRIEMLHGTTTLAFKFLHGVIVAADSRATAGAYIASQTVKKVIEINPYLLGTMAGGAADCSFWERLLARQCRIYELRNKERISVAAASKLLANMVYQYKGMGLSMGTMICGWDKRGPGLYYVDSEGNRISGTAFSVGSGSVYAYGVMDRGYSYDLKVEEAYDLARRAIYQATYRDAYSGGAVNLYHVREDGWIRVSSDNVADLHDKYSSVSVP
# [6] = molecular target: T5, Proteasome subunit beta type-9 (Homo sapiens, UniProt P28065); test: Inhibition of LMP2 in human MOLT4 cells by ELISA; format: cell-based
# T5 sequence (P28065 whole entry): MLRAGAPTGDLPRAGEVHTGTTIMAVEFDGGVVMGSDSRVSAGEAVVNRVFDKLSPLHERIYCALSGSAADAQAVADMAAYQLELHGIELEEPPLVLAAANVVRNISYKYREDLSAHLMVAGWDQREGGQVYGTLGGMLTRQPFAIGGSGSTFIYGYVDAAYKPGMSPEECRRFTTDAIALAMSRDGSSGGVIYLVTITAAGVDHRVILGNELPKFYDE
# [7] = molecular target: T6, Proteasome subunit beta type-10 (Homo sapiens, UniProt P40306); test: Inhibition of MECL1 in human MOLT4 cells by ELISA; format: cell-based
# T6 sequence (P40306 whole entry): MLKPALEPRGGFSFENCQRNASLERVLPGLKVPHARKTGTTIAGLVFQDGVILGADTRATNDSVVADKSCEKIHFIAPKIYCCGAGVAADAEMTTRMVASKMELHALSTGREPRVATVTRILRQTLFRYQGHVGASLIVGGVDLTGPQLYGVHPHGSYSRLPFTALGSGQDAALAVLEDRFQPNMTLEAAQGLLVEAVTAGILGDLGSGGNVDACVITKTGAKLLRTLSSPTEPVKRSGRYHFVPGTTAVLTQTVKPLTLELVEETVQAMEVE
# [8] = molecular target: Proteasome subunit beta type-2 (Mus musculus, UniProt Q9R1P3); test: Inhibition of 20S proteosome beta 2 in mouse A20 cells by ELISA; format: cell-based
# Sequence of Proteasome subunit beta type-2 (Q9R1P3 whole entry): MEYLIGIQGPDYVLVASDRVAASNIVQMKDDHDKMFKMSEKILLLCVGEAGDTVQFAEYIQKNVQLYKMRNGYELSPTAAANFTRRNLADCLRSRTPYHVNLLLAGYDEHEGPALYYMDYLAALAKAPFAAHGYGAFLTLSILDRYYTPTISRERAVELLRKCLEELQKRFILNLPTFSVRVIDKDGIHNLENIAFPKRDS
# [9] = molecular target: T7, Proteasome subunit beta type-10 (Mus musculus, UniProt O35955); test: Inhibition of MECL1 in mouse A20 cells by ELISA; format: cell-based; outline: as §1
# T7 sequence (O35955 whole entry): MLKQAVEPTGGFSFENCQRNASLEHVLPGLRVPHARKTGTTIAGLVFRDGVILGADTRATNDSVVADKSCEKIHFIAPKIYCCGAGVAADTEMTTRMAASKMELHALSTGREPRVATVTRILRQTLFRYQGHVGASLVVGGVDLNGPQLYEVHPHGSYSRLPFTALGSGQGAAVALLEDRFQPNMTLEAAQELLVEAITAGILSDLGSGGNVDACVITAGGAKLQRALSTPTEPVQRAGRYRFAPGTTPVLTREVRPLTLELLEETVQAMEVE
# [10] = molecular target: T8, Proteasome subunit beta type-9 (Mus musculus, UniProt P28076); test: Inhibition of LMP2 in mouse A20 cells by ELISA; format: cell-based; outline: as §1
# T8 sequence (P28076 whole entry): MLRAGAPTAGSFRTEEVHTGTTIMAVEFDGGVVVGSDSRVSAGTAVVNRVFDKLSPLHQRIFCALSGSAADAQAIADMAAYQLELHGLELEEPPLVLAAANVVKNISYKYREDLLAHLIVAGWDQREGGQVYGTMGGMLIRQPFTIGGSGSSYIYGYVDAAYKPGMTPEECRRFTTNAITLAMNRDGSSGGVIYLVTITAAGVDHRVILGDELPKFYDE
# [11] = Half life in Sprague-Dawley rat at 2 to 9 mg/kg, iv administered as bolus dose by LC/MS-MS analysis; format: ADME, organism-based; conditions: in vivo
# [12] = tested on: PBMC; test: Antiinflammatory activity in human PBMC assessed as reduction in LPS-stimulated IL-6 expression at 250 nM preincubated for 1 hr followed by LPS stimulation measured after 24 hrs by ELISA; format: functional, cell-based
# Outline: (§2)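 Cryopreserved healthy-donor PBMC in RPMI 1640 with 5% heat-inactivated FBS, 250 000 cells/well. Compound (0.1% DMSO final) for 1 h at 37 °C, 5% CO2, then 4 washes with medium. Stimulated with 1 μg/mL LPS for 24 h; supernatant TNFα, IL-6 and IL-12/23p40 by electrochemiluminescent immunoassay. Mean level relative to DMSO controls, n = 6.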
# [13] = molecular target: T9, Proteasome subunit beta type-9 (Homo sapiens) (UniProt P28065); test: Inhibition of LMP2 in human PBMC at 250 nM by ELISA
# T9 sequence (whole entry): T5 sequence (P28065 whole entry)
# Outline: (§3)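 Cryopreserved healthy-donor human PBMC in RPMI 1640 with 5% heat-inactivated FBS, exposed to compound (0.1% DMSO final) for 1 h at 37 °C, 5% CO2, then washed. Subunit-specific active-site occupancy read by ProCISE: biotinylated active-site probe binding, denaturation, streptavidin capture, subunit-specific antibody and HRP chemiluminescence. Signal normalized to protein and expressed relative to DMSO controls.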
# [14] = tested on: PBMC; test: Antiinflammatory activity in human PBMC assessed as reduction in anti-CD3/CD28 antibody-stimulated IFN-gamma expression at 250 nM preincubated for 1 hr followed by anti-CD3/CD28 antibody stimulation measured after 24 hrs by ELISA; format: functional, cell-based
# Outline: (§4)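 Healthy-donor PBMC, thawed from cryopreservation, 250 000 cells/well in RPMI 1640/5% FBS. Pretreated 1 h at 37 °C with compound alone or combined (0.1% DMSO final), washed 4 times, then stimulated 24 h with anti-CD3 and anti-CD28 antibodies. TNFα and IFNγ in supernatants by electrochemiluminescent ELISA; expressed relative to DMSO-treated controls (n = 6).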
# [15] = tested on: PBMC; test: Antiinflammatory activity in human PBMC assessed as reduction in LPS-stimulated p40 subunit of […] expression at 250 nM preincubated for 1 hr followed by LPS stimulation measured after 24 hrs by ELISA; format: functional, cell-based; outline: as §2
# [16] = molecular target: T10, Proteasome subunit beta type-8 (Homo sapiens) (UniProt P28062); test: Inhibition of LMP7 in human PBMC at 250 nM by ELISA; outline: as §3
# T10 sequence (whole entry): T2 sequence (P28062 whole entry)
# [17] = tested on: PBMC; test: Antiinflammatory activity in human PBMC assessed as reduction in anti-CD3/CD28 antibody-stimulated TNF-alpha expression at 250 nM preincubated for 1 hr followed by anti-CD3/CD28 antibody stimulation measured after 24 hrs by ELISA; format: functional, cell-based; outline: as §4
# [18] = tested on: PBMC; test: Antiinflammatory activity in human PBMC assessed as reduction in LPS-stimulated TNF-alpha expression at 250 nM preincubated for 1 hr followed by LPS stimulation measured after 24 hrs by ELISA; format: functional, cell-based; outline: as §2
IC50 [1] [nM],IC50 [2] [nM],solubility at 24 h [3] [µg/mL],IC50 [4] [nM],IC50 [5] [nM],IC50 [6] [nM],IC50 [7] [nM],IC50 [10] [nM],Compound,further results
110,–,2730,–,694,223,–,–,COc1ccc(C[C@H](NC(=O)[C@H](C)NC(=O)CN2CCOCC2)C(=O)N[C@@H](CC2=CCCC2)C(=O)[C@@]2(C)CO2)cc1,–
262,23,240,782,507,3530,> 25000,–,COc1ccc(C[C@H](NC(=O)[C@@H](C)NC(=O)[C@H]2CC[C@H](O)CC2)C(=O)N[C@@H](Cc2ccccc2)C(=O)[C@@]2(C)CO2)cc1,–
56,49,–,39,38,415,97,415,CC(C)C[C@H](NC(=O)CN1CCCCCC1)C(=O)N[C@@H](Cc1ccccc1)C(=O)N[C@@H](Cc1ccccc1)C(=O)[C@@]1(C)CO1,IC50 [8]: 141 nM; IC50 [9]: 159 nM

# The next lines start with the compound.
Compound,IC50 [1] [nM],IC50 [2] [nM],solubility at 24 h [3] [µg/mL],IC50 [4] [nM],IC50 [5] [nM],IC50 [6] [nM],IC50 [7] [nM],IC50 [10] [nM],further results
COc1ccc(C[C@H](NC(=O)[C@@H](C)NC(=O)C2=C(C)c3ccccc3C2)C(=O)N[C@@H](Cc2ccccc2)C(=O)[C@@]2(C)CO2)cc1,764,76,1.4,3620,2340,–,–,–,–
COc1ccc(C[C@H](NC(=O)[C@@H](C)NC(=O)C2CCCCC2)C(=O)N[C@@H](Cc2ccccc2)C(=O)[C@@]2(C)CO2)cc1,141,–,12.1,–,118,–,–,–,–
CC(C)C[C@H](NC(=O)[C@H](CCc1ccccc1)NC(=O)CN1CCOCC1)C(=O)N[C@@H](Cc1ccccc1)C(=O)N[C@@H](CC(C)C)C(=O)[C@@]1(C)CO1 [CARFILZOMIB],–,–,–,–,–,–,–,–,half-life [11]: < 15 min
CC1=C(C(=O)N[C@@H](C)C(=O)N[C@@H](Cc2c[nH]c3ccccc23)C(=O)N[C@@H](Cc2ccccc2)C(=O)[C@@]2(C)CO2)Cc2ccccc21,50,38,1.85,54,47,–,–,–,–
COc1ccc(C[C@H](NC(=O)[C@@H](C)NC(=O)[C@H]2CC[C@H](O)CC2)C(=O)N[C@@H](CC2CCC2)C(=O)[C@@]2(C)CO2)cc1,556,–,979,–,6810,–,–,–,–
CC1=C(C(=O)N[C@H](C)C(=O)N[C@@H](Cc2c[nH]c3ccccc23)C(=O)N[C@@H](Cc2ccccc2)C(=O)[C@@]2(C)CO2)Cc2ccccc21,573,39,0.75,1670,1360,2210,> 25000,4780,–
COc1ccc(C[C@H](NC(=O)[C@H](C)NC(=O)CN2CCOCC2)C(=O)N[C@@H](Cc2ccccc2)C(=O)[C@@]2(C)CO2)cc1,98,–,< 0.5,–,401,–,–,328,Activity [12]: Active; inhibition [13]: Active; Activity [14]: Active; inhibition [15]: Active; inhibition [16]: Active; IC50 [9]: 699 nM; Activity [17]: Active; Activity [18]: Active

# Source: ChEMBL document CHEMBL4411269, “Required Immunoproteasome Subunit Inhibition Profile for Anti-Inflammatory Efficacy and Clinical Candidate KZR-616 ((2 S,3 R)- N-(( S)-3-(Cyclopent-1-en-1-yl)-1-(( R)-2-methyloxiran-2-yl)-1-oxopropan-2-yl)-3-hydroxy-3-(4-methoxyphenyl)-2-(( S)-2-(2-morpholinoacetamido)propanamido)propenamide)” (J Med Chem, 2018)
